The whole screen tested about 65,000 compounds, of which about 1,200 (1.8%) were called active.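 The calls were made as follows: active = activation above the mean activation of all tested compounds plus 3 SD (cut at about 50% in these data); inactive = the rest.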 The entries come from a sample that favours actives as a whole.

Sequence of Steroidogenic factor 1 (Homo sapiens) (Q13285 whole entry, looked up, the tested form may be a part): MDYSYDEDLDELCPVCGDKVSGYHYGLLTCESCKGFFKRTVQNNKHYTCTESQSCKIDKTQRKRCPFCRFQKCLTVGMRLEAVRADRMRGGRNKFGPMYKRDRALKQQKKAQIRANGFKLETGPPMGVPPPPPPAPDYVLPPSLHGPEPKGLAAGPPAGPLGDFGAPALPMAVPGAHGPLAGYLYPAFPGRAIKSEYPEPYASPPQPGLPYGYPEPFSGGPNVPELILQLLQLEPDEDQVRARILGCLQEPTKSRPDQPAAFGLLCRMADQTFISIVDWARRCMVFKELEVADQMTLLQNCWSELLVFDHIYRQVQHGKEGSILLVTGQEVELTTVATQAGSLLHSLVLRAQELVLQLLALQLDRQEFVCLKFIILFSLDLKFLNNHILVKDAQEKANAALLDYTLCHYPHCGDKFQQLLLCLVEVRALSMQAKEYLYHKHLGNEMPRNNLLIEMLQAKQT

This assay addresses Steroidogenic factor 1 (Homo sapiens) (UniProt Q13285). Nature of the assay: activators of human SF-1, primary screen, cell-based, CHO-K1, Gal4-SF-1 LBD, luciferase luminescence (AID 522). To be noted: CHO-K1 Gal4-SF-1 LBD luciferase reporter; at 10 µM; stronger effect = higher value; % increase over DMSO SF-1-specific signal. The procedure, abridged: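 Compound – one dose, 10 µM compound, 1% DMSO · Test system – transient Gal4-SF-1 LBD reporter, CHO-K1 · Input – 4,000 cells in each well · Read-out basis – percent activation relative to DMSO median and mock-transfected background · Replicates – single measurement per compound · Technique – steady-glow luciferase luminescence, read after 15 min reagent incubation · Timing – 20 h compound treatment, 37 °C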
For `CCOc1ccccc1NC(=O)Nc1cc(OC)ccc1OC`, the activation is -10% (inactive).
Under `COC(=O)c1ccc(NCC(=O)c2ccccc2)cc1` stands 68.7% (active); under `O=C1CC(N2CCN(C(c3ccccc3)c3ccccc3)CC2)C(=O)N1` (stereo unspecified), -23% (inactive); under `O=C(NC1=NCCS1)c1ccc(Cl)s1`, 66.2% (active).
As to `CC(C)(C)NC(=O)c1cc(NC(=O)c2ccco2)cc(NC(=O)c2ccco2)c1`, the activation was 22% (inactive).
Under `CCc1nnc(NC(=O)c2ccc(S(=O)(=O)NC3CCCCC3)cc2)s1` stands 6.1% (inactive); under `CC(C)C[C@H](NC(=O)Nc1cccc(C(F)(F)F)c1)C(=O)O`, -1.1% (inactive); under `CC(=O)Oc1ccc(C)cc1N1C(=O)c2ccc(C(=O)O)cc2C1=O`, -0.3% (inactive).
Next, `O=C(Nc1ccc2c(c1)OCCO2)c1ccncc1`: 20.3% (inactive); `O=C(NCc1ccccc1)C1C(=O)N(Cc2ccccc2)C(=O)C1C1(O)CCCC1` (stereo unspecified): -4.5% (inactive); `Cc1nnc(Sc2nc3c(c(=O)[nH]c(=O)n3C)n2Cc2ccccc2)s1`: -15% (inactive).
As for `COc1ccccc1CNC(=O)CCn1c(=O)sc2ccccc21`, the activation is -21.4% (inactive).
As to `CCOC(=O)c1sc(/N=C/Nc2nc(C)c(C(=O)OCC)s2)nc1C`, the activation is -2% (inactive).
Next, `Cn1c(=O)c(C(=O)Nc2ncccn2)c(O)c2ccccc21`: 64.2% (active).
Next, `COc1ccccc1Nc1ncc(C(C)=O)c(C)n1`: 34% (inactive); `O=C(Cn1cnc2c(cnn2-c2ccccc2)c1=O)NCc1ccccc1`: 70.3% (active).
As for `CCCCCCOC(=O)NCC(O)c1ccccc1` (stereo unspecified), the activation was 52.5% (active).
On to `O=C(Nc1ccc(Cl)cn1)Nc1cccs1`, for which the activation was 47.6% (inactive).
Next, `CCOC(=O)c1nc(-c2ccc3c(c2)OCO3)[nH]c1C`: 46.3% (inactive); `COc1ccc(NC(=O)Nc2cccc3cccnc23)cc1`: 65.5% (active).
Next, `COc1ccc(-n2nnc3c(=O)n(CC(=O)OCc4ccccc4)cnc32)cc1`: 9.3% (inactive); `COc1ccc(C2C(C(=O)Nc3ccccc3OC)=C(C)Nc3nnnn32)c(OC)c1` (stereo unspecified): -6.7% (inactive); `O=C(Nc1cccc(-c2nnc(-c3ccccc3)o2)c1)C1CCCO1` (stereo unspecified): 65.8% (active).
Under `COC(=O)c1sc(NC(=O)c2csc3c2CCCC3)nc1C` stands 50.9% (active); under `C=CCn1c(=O)c2ccccc2n2c(SCC(=O)N3CCCc4ccccc43)nnc12`, -8.3% (inactive); under `Cc1ccc(S(=O)(=O)N2CCC(N3CCCCCC3)CC2)cc1`, 10.8% (inactive).
Regarding `O=C(CCC(=O)N1CCN(S(=O)(=O)c2ccccc2)CC1)NC1CCCc2ccccc21` (stereo unspecified), the activation was -3.9% (inactive).
For the compound `Cc1cc(NC(=O)COc2ccc(Cl)cc2Cl)n(CCC#N)n1`, the activation was 28.2% (inactive).
With `CCN1C(=O)c2cccc3c(N)ccc1c23`, the activation is 15.3% (inactive).
Next, `Cc1cccc(NC(=O)c2ccccc2NC(=O)C(C)(C)C)n1`: -22.9% (inactive); `CCC(=O)NC(=Nc1nc2ccccc2s1)NC(=O)CC`: 60.7% (active); `CS(=O)(=O)c1ccc2nc(NC(=O)CN3CCCCCC3)sc2c1`: -3.6% (inactive).
In the case of `CN1CCN(CC(=O)Nc2sc3c(c2C#N)CCC(C(C)(C)C)C3)CC1` (stereo unspecified), the activation was 17.2% (inactive).
Under `CC(NC(=O)COc1ccccc1)C(=O)NC1=NCCS1` (stereo unspecified) stands -0.2% (inactive).
Under `CCOC(=O)CSc1nnc(CNC(=O)c2ccco2)n1-c1ccc(F)cc1` stands 3.4% (inactive); under `COc1ccc(OCC(=O)N2CCN(C(=O)COc3ccccc3)CC2)cc1`, -5.8% (inactive); under `CCOC(=O)c1sc(=S)n2c1[nH]c(=O)c1ccc(C(=O)OC)cc12`, -7.4% (inactive).
Under `Cn1nnc(NC(=O)CSc2ncn[nH]2)n1` stands 4.4% (inactive).
Consider `CCCCOc1ccc(-c2ncc(C(=O)OCC)c(N)n2)cc1`, for which the activation is 49.8% (active).
Next, `CCC1=C/C(=C\c2ccc3c(c2)OCO3)C(=O)S1`: 0.1% (inactive); `Cc1cc(C)nc(NC(=O)Nc2ccccc2C(F)(F)F)n1`: 14.8% (inactive).
Under `CC(C)C(NC(=O)OCc1ccccc1)C(=O)OCC(=O)N1C(C)CCCC1C` (stereo unspecified) stands -2.9% (inactive).
Next, `C=CCn1c(CC(=O)Nc2cccc(OC)c2)nnc1SCC(=O)NC1CCCCC1`: 12.8% (inactive).
Consider `CCOC(=O)CSc1nnc(CNc2nc(-c3ccccc3)cs2)n1C`, for which the activation is 11.1% (inactive).
Next, `Cc1c(C(=O)CN2CCOCC2)[nH]c2ccccc12`: 8.5% (inactive); `CC(C)Cc1cc(C(=O)NCCc2ccccc2)no1`: 80.7% (active); `COc1ccc(N2CCN(C(=O)CSc3nnc4ncccn34)CC2)cc1`: -2.5% (inactive).
Under `Cc1cccc(-n2ncc3c(N4CCc5ccccc54)ncnc32)c1` stands 33.4% (inactive).
Under `O=C1C(=O)N(CCN2CCOCC2)C(c2ccccn2)/C1=C(/O)c1ccc(Cl)cc1` (stereo unspecified) stands -1.6% (inactive); under `COc1cc(OC)c(C(=O)Nc2ccc(N(C)C)cc2)cc1OC`, 51.4% (active).
Consider `O=C(NCc1ccccn1)c1cc2ccccc2oc1=O`, for which the activation is 12.4% (inactive).
Next, `Cc1ccc(C(=O)NC2CC(C)(C)NC(C)(C)C2)c(C)c1`: 4.3% (inactive); `Cc1cccc(-n2c(N)c(C(=O)N3CCN(C)CC3)sc2=S)c1`: 3.5% (inactive); `COc1ccc(OCc2ccc(-c3nc4ccccc4c(=O)n3N)o2)cc1`: 59% (active).
Next, `CC(C)Cc1cc(C(=O)Nc2cc(Br)ccc2O)no1`: 11.7% (inactive).
Next, `O=C(CSc1nnc(-c2c[nH]c3ccccc23)n1-c1ccc(F)cc1)NCc1ccco1`: 15.7% (inactive); `CCOc1ccc(Nc2oc(Cc3ccccc3)nc2C#N)cc1`: 39.8% (inactive).
Regarding `Cc1cccc(NC(=O)c2ccc3ccccc3n2)n1`, the activation was 98.6% (active).
Next, `Cc1cccc(N2CCN(Cc3c(C)n(C)n(-c4ccccc4)c3=O)CC2)c1C`: 15.3% (inactive).
Consider `Cc1cc(C)cc(N(CC(=O)NCC2CCCO2)S(=O)(=O)c2c(C)noc2C)c1` (stereo unspecified), for which the activation is -8.7% (inactive).
Next, `COc1cc2cc(CN(CCN3CCCC3)C(=O)Nc3ccccc3Cl)c(=O)[nH]c2cc1OC`: -8.6% (inactive); `CS(=O)(=O)N1CCN(C(=O)Cc2ccccc2)CC1`: 3.5% (inactive).
For `CCc1ccc(N2CC(C(=O)NC3=NCCS3)CC2=O)cc1` (stereo unspecified), the activation is -7.9% (inactive).
Under `CCCCCOC(=O)NCCOC(=O)Nc1ccc(C(=O)OCC)cc1` stands -12.6% (inactive); under `COCCCNC(=O)Cn1cc(C(=O)C2CC2)c2ccccc21`, 1.7% (inactive); under `COc1cccc(-n2cc3c(c2-c2ccccc2)c(=O)n(C)c(=O)n3C)c1`, -21.1% (inactive).
Next, `COc1ccccc1N1CCN(C(=O)Cn2nnc(-c3cccs3)n2)CC1`: 5% (inactive).
Under `O=C(Nc1ccc(Cl)cc1)c1ccsn1` stands 73.5% (active).
With `CCOc1cccc(C(=O)Nc2cccnc2)c1`, the activation was 6.8% (inactive).
Next, `COc1ccc(C(=O)Nc2ccc3c(c2)OCO3)cc1OC`: 55% (active); `CC(C)NC(=O)CCCn1c(=S)[nH]c2cc3c(cc2c1=O)OCO3`: 2.9% (inactive); `COc1ccccc1OCCC(=O)OCC(=O)NC(=O)NC(C)(C)C`: 8.8% (inactive).
Under `Cc1ccc(C(=O)Nc2ccc3c(c2)OCO3)cc1S(=O)(=O)N1CCCCC1` stands 22.6% (inactive); under `O=C(Cn1cnc2c(cnn2-c2ccc(F)cc2)c1=O)NCCc1ccccc1`, -19.4% (inactive).
For the compound `COC(=O)c1ccc(Oc2nc(NC(C)C)nc(SC)n2)cc1`, the activation was 2.8% (inactive).
Under `CCOC(=O)N1CCN(C(=O)C2CC(c3ccc(F)cc3)=NO2)CC1` (stereo unspecified) stands -7.2% (inactive).
Next, `COc1ccc(CCN(C)C(=O)C2CCCN(Cc3ccc(OC)c(OC)c3)C2)cc1OC` (stereo unspecified): 5.8% (inactive).
Under `O=C(COC(=O)c1ccccc1C(=O)c1ccccc1)c1ccco1` stands -2.1% (inactive); under `COc1ccc(N=Cc2c(O)[nH]c3ccccc23)cc1OC`, 60.4% (active); under `CN(CCc1ccccn1)S(=O)(=O)c1ccc2c3c(cccc13)C(=O)N2`, 14.4% (inactive).
For the compound `c1ccc(CSc2nnc(-c3ccco3)c(-c3ccco3)n2)cc1`, the activation is 0.5% (inactive).
Under `Cc1ccccc1N1C(=O)C2ON(c3ccccc3)C(c3ccncc3)C2C1=O` (stereo unspecified) stands 5.4% (inactive); under `CN(C(=O)c1ccno1)c1nnc(-c2cccnc2)s1`, -11.5% (inactive).
Next, `COc1cc(C2C(C(=O)c3ccc(C)o3)=C(O)C(=O)N2CCc2ccccc2)ccc1O` (stereo unspecified): 8.7% (inactive); `CC(C)COC(=O)c1ccc(NC(=O)C2C3C=CC(C3)C2C(=O)O)cc1` (stereo unspecified): 63.7% (active).
Under `NC(=O)COc1ccc2c3c(c(=O)oc2c1)CCCCC3` stands -7.8% (inactive); under `CCOC(=O)c1cn(CC(=O)Nc2ccc(C(C)C)cc2)nn1`, 3.2% (inactive).
`O=C(Nc1ccc(NC(=O)c2cccs2)cn1)c1ccco1`: the activation is 73.3% (active).
Next, `C=C(C)Cn1c(SCC(=O)NCc2ccco2)nc2sc3c(c2c1=O)CCC3`: -1.8% (inactive); `O=C(CSc1nnc(-c2ccc(NS(=O)(=O)c3ccccc3)cc2)o1)NCC1CCCO1` (stereo unspecified): -0.8% (inactive).
Under `CCN1C(=O)/C(=C2\SC(N3CCCCC3)=NC2=O)c2ccccc21` stands 53.9% (active).
Under `COc1ccc(CNC(=O)C2CCN(S(=O)(=O)N3CCOCC3)CC2)cc1` stands 18.7% (inactive); under `CNC(=O)NCCN1CCCC1=O`, 1% (inactive); under `COC(=O)c1ccc(NC(=O)C(C)N2C(=O)c3ccccc3C2=O)cc1` (stereo unspecified), 11.6% (inactive).
In the case of `O=C(c1cc(-c2cccs2)on1)N1CCCCC1`, the activation was 41.3% (inactive).
`CCc1ccccc1NC1c2ccccc2C(=O)N1c1cccnc1` (stereo unspecified): the activation was -5.1% (inactive).
Under `Cc1ccccc1-c1nnn(CC(=O)c2ccc(S(=O)(=O)N3CCCC3)cc2)n1` stands -10.4% (inactive).
`CCc1nc(Nc2ccc3nccnc3c2)c2oc3ccccc3c2n1`: the activation was 50.3% (active).
Next, `Cc1occc1C(=O)N1CCCc2ccccc21`: -7.2% (inactive); `CCOC(=O)c1cccc(NC(=O)CN(c2ccc(C)cc2)S(=O)(=O)c2c(C)noc2C)c1`: -5.1% (inactive); `CCN(CC)C(=O)CCC(=O)Nc1ccc(C(=O)OC)cc1`: -4.8% (inactive).
